Assay results reported in ChEMBL document CHEMBL3739301, “Design, synthesis and biological evaluation of tricyclic diterpene derivatives as novel neuroprotective agents against ischemic brain injury” (Eur J Med Chem, 2015).
Active and inactive are the calls of the source. The calls are words filed in the database; no cut-off is given here.

Tests used:
Rattus norvegicus [1] = assay: Anti-ischemic activity in Sprague-Dawley rat transient middle cerebral artery occlusion model assessed as reduction in infarct volume at 10 mg/kg, iv administered for 2 to 6 hrs post middle cerebral artery occlusion measured at 24 hrs by TTC staining-based morphometric analysis; assay type: organism-based; design: scale not given: the % may be the effect or the level left; settings: in vivo
Method in brief: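 Male Sprague-Dawley rats (260-280 g), middle cerebral artery occluded 2 h by intraluminal nylon monofilament, then reperfused; body temperature held at 37 C. Drug given iv at 2, 4 and 6 h after ischemia onset (test agent in DMSO, edaravone in saline; vehicle controls). Neurological scoring at 24 h; 2 mm coronal slices stained with 2% TTC 20 min at 37 C, formalin-fixed; infarct volume by morphometry; n = 8-12.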

[2] = Neuroprotective activity in Sprague-Dawley rat CGN cells assessed as upregulation of HO-1 expression after 24 hrs by Western blot analysis; assay type: functional, cell-based
Method in brief: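 Primary granule neurons treated with a concentration series for 24 h, lysed in RIPA buffer, protein by BCA. Separated on 15% SDS-PAGE, transferred to PVDF, blocked in 5% BSA. Primary antibody overnight at 4 °C, secondary 30 min at room temperature; chemiluminescent detection. HO-1 quantified by densitometry normalized to β-actin. n = 3, mean ± SD.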

[3] = Neuroprotective activity against glutamate-induced neuronal cell death in Sprague-Dawley rat CGN cells at 10 uM preincubated for 24 hrs followed by glutamate challenge measured after 24 hrs relative to control; assay type: functional
[4] = Permeability of the compound at 25 ug/ml after 18 hrs by PAMPA assay; assay type: ADME; settings: read-out: permeability
[5] = Cytotoxicity against Sprague-Dawley rat CGN cells at 50 to 100 uM after 72 hrs by MTT assay; assay type: cell-based
Method in brief: (§1)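 Primary cerebellar granule neurons from 8-day SD rat pups; cytosine arabinoside […] added at 24 h, used at DIV 6–8. Cells exposed to a concentration series for 72 h, 0.1% DMSO final. Viability by MTT (0.5 mg/ml, 4 h, 37 °C); formazan dissolved in DMSO, OD 570 nm. n = 3, mean ± SD.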

Rattus norvegicus [6] = assay: Antioxidant activity in Sprague-Dawley rat transient middle cerebral artery occlusion model assessed as […] in GSH level in ipsilateral cortex at 10 mg/kg, iv measured at 24 hrs post middle cerebral artery occlusion; assay type: functional, organism-based
Method in brief: (§2)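 Rat tMCAO: 2 h suture occlusion, then reperfusion. Dosing iv at 2, 4 and 6 h after onset, 10 mg/kg (DMSO) or 3 mg/kg (saline). At 24 h the ipsilateral cortex was lysed in RIPA buffer and protein quantified by BCA. GSH concentration and SOD activity were then measured with commercial kits.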

Rattus norvegicus [7] = assay: Toxicity in Sprague-Dawley rat transient middle cerebral artery occlusion model at 10 mg/kg, iv; assay type: organism-based; settings: in vivo
[8] = Neuroprotective activity against glutamate-induced neuronal cell death in Sprague-Dawley rat CGN cells assessed as cell viability at 10 uM preincubated for 24 hrs followed by glutamate challenge measured after 24 hrs by MTT assay (reference value: 40.4%); assay type: functional; settings: read-out: Activity
Rattus norvegicus [9] = assay: Antioxidant activity in Sprague-Dawley rat transient middle cerebral artery occlusion model assessed as […] in SOD level in ipsilateral cortex at 10 mg/kg, iv measured at 24 hrs post middle cerebral artery occlusion; assay type: functional, organism-based; method in brief: as §2
Rattus norvegicus [10] = assay: Anti-ischemic activity in Sprague-Dawley rat transient middle cerebral artery occlusion model assessed as reduction in neurological deficit at 10 mg/kg, iv administered for 2 to 6 hrs post middle cerebral artery occlusion measured at 24 hrs; assay type: functional, organism-based
Method in brief: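 Male SD rats (260–280 g); intraluminal nylon suture (~0.26 mm, round tip) occluded MCA for 2 h, then withdrawn for reperfusion, body temperature held at 37 °C. Given iv at 2, 4 and 6 h after ischemia onset; 10 mg/kg in DMSO or 3 mg/kg in saline; DMSO or saline vehicle controls. Neurological score at 24 h after MCAO; n = 8–12, mean ± SD.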

[11] = Cytotoxicity against Sprague-Dawley rat CGN cells at <10 uM after 72 hrs by MTT assay; assay type: cell-based; method in brief: as §1
[12] = Neuroprotective activity against oxygen-glucose deprivation-induced neuronal cell death in Sprague-Dawley rat CGN cells assessed as cell viability at 1 uM preincubated for 24 hrs followed by induction of oxygen-glucose deprivation measured after 24 hrs by MTT assay (reference value: 48.7%); assay type: functional; settings: read-out: Activity
[13] = Neuroprotective activity against oxygen-glucose deprivation-induced neuronal cell death in Sprague-Dawley rat CGN cells at 10 uM preincubated for 24 hrs followed by induction of oxygen-glucose deprivation measured after 24 hrs relative to control; assay type: functional
neuronal [14] = assay: Neuroprotective activity against glutamate-induced neuronal cell death in Sprague-Dawley rat CGN cells assessed as increase in GSH level at 10 uM preincubated for 24 hrs followed by glutamate challenge measured after 24 hrs; assay type: functional, cell-based
Method in brief: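 Granule neurons pretreated 24 h with […] compound, then […] for 24 h. Lysed in buffer containing protease inhibitor cocktail; protein determined by BCA. SOD activity and GSH level measured with commercial kits. n = 3, mean ± SD.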

neuronal [15] = assay: Neuroprotective activity against glutamate-induced neuronal cell death in Sprague-Dawley rat CGN cells assessed as increase in cell viability preincubated for 24 hrs followed by glutamate challenge measured after 24 hrs by MTT assay; assay type: functional, cell-based
[16] = Neuroprotective activity against nutrient deprivation-induced neuronal cell death in Sprague-Dawley rat CGN cells at 10 uM preincubated for 24 hrs followed by induction of nutrient deprivation measured after 24 hrs relative to control; assay type: functional
Method in brief: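 Primary rat cerebellar granule neurons (8-day-old Sprague-Dawley pups, DIV 6-8) pretreated 24 h with compound (0.1% DMSO final), then deprived of B27 serum substitute for 24 h. MTT viability (0.5 mg/ml, 4 h) read at 570 nm against control = 100%; neuroprotection percentage derived from the basal deprived value; mean ± SD, n = 3.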

neuronal [17] = assay: Neuroprotective activity against glutamate-induced neuronal cell death in Sprague-Dawley rat CGN cells assessed as increase in SOD level at 10 uM preincubated for 24 hrs followed by glutamate challenge measured after 24 hrs; assay type: functional, cell-based
[18] = Neuroprotective activity against oxygen-glucose deprivation-induced neuronal cell death in Sprague-Dawley rat CGN cells assessed as cell viability at 10 uM preincubated for 24 hrs followed by induction of oxygen-glucose deprivation measured after 24 hrs by MTT assay (reference value: 48.7%); assay type: functional; settings: read-out: Activity

CCCCNC(=O)c1cc2c(cc1OC)[C@@]1(C)CC[C@H](O)C(C)(C)[C@@H]1CC2
Activity (Rattus norvegicus [1]): 44%
Activity [2]: Dose-dependent effect
Activity [3]: 90.1%
Papp at 18 h, 25 ug/ml [4]: 11.3 ×10⁻⁶ cm/s
Activity [5]: Toxic
Activity (Rattus norvegicus [6]): Active
Activity (Rattus norvegicus [7]): Non-toxic
viability at 10 µM [8]: 94.1%
Activity (Rattus norvegicus [9]): Active
Activity (Rattus norvegicus [10]): Active
Activity [11]: Non-toxic
viability at 1 µM [12]: 58.9%
Activity [13]: 75.4%
Activity (neuronal [14]): Active
Activity (neuronal [15]): Dose-dependent effect
Activity [16]: 25.9%
Activity (neuronal [17]): Active
viability at 10 µM [18]: 87.4%
